Data: ChEMBL document CHEMBL5346861, “Designing quinoline-isoniazid hybrids as potent anti-tubercular agents inhibiting mycolic acid biosynthesis” (Eur J Med Chem, 2022)
≈ marks a conversion by molar mass, not a printed value. Calls of active or inactive are those of the source. No cut-off for these calls is given here.

Columns and labels:
[1] = system: Mycobacterium tuberculosis; test: Antimycobacterial activity against Mycobacterium tuberculosis mc2 6230 harbouring pMV261 plasmid overexpressing inhA assessed as inhibition of bacterial growth measured after 7 days by 7H9 broth based dilution method; format: functional; conditions: mc2 6230, 168 h, time 7 day
[2] = system: Mycobacterium tuberculosis; test: Antimycobacterial activity against Mycobacterium tuberculosis mc2 6230 harbouring pMV261 plasmid overexpressing inhA assessed as inhibition of bacterial growth measured after 7 days by 7H10 agar based dilution method; format: functional; conditions: mc2 6230, 168 h, time 7 day
[3] = system: Mycobacterium tuberculosis; test: Induction of resistance development in Mycobacterium tuberculosis mc2 6230 harbouring pMV261 plasmid overexpressing inhA assessed as fold increase in MIC measured after 7 days by 7H9 broth based dilution method; format: functional; conditions: time 7 day
[4] = system: Mycobacterium tuberculosis; test: Induction of resistance development in Mycobacterium tuberculosis mc2 6230 harbouring pMV261 plasmid overexpressing inhA assessed as fold increase in MIC measured after 7 days by 7H10 agar based dilution method; format: functional; conditions: time 7 day
[5] = system: Mycobacterium tuberculosis; test: Induction of resistance development in Mycobacterium tuberculosis harbouring katG W161R mutant assessed as resistance frequency at 5 times of MIC by visual analysis; format: functional
[6] = system: Mycobacterium tuberculosis; test: Inhibition of mycolic acid biosynthesis in Mycobacterium tuberculosis mc2 6230 harbouring pMV261 plasmid overexpressing inhA assessed as decrease in alpha-mycolic acid at 1.25 ug/ml incubated for 15 mins followed by 14C-labeled acetate addition measured after 7 hrs by TLC analysis; format: functional, organism-based; conditions: dose 1.25 µg/ml, time 435.0 min
Outline: (§1)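 mc²6230 carrying pMV261-inhA, treated for 15 hrs at 37 °C with agitation in 7H9/OADC/tyloxapol/pantothenate. Then labelled with 1 μCi/mL [¹⁴C]acetate for 7 hrs. Mycolic acid methyl esters extracted, 50,000 cpm resolved by TLC (hexane/ethyl acetate 19/1, 2 runs) and exposed overnight.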

[7] = system: Mycobacterium tuberculosis; test: Inhibition of mycolic acid biosynthesis in Mycobacterium tuberculosis mc2 6230 harbouring pMV261 plasmid overexpressing inhA assessed as decrease in methoxy-mycolic acid at 1.25 ug/ml incubated for 15 mins followed by 14C-labeled acetate addition measured after 7 hrs by TLC analysis; format: functional, organism-based; conditions: dose 1.25 µg/ml, time 435.0 min; outline: as §1
[8] = system: Mycobacterium tuberculosis; test: Inhibition of mycolic acid biosynthesis in Mycobacterium tuberculosis mc2 6230 harbouring pMV261 plasmid overexpressing inhA assessed as decrease in keto-mycolic acid at 1.25 ug/ml incubated for 15 mins followed by 14C-labeled acetate addition measured after 7 hrs by TLC analysis; format: functional, organism-based; conditions: dose 1.25 µg/ml, time 435.0 min; outline: as §1
[9] = system: Mycobacterium tuberculosis; test: Induction of resistance development in Mycobacterium tuberculosis harbouring katG F594C mutant assessed as resistance frequency at 5 times of MIC by visual analysis; format: functional
[10] = system: Mycobacterium tuberculosis; test: Induction of resistance development in Mycobacterium tuberculosis harbouring katG 186 del mutant assessed as resistance frequency at 20 times of MIC by visual analysis; format: functional
[11] = system: Mycobacterium tuberculosis; test: Induction of resistance development in Mycobacterium tuberculosis harbouring katG amino acid change at stop codon mutant assessed as resistance frequency at 5 times of MIC by visual analysis; format: functional
[12] = system: Mycobacterium tuberculosis; test: Induction of resistance development in Mycobacterium tuberculosis harbouring katG G495D mutant assessed as resistance frequency at 20 times of MIC by visual analysis; format: functional

| SMILES | MIC [1] | MIC [2] | fold change (FC) [3] | fold change (FC) [4] | Activity [5] | inhibition [6] | inhibition [7] | inhibition [8] | Activity [9] | Activity [10] | Activity [11] | Activity [12] |
| --- | --- | --- | --- | --- | --- | --- | --- | --- | --- | --- | --- | --- |
| COc1cc(/C=N/NC(=O)c2ccncc2)ccc1OCc1cn(CCCNc2ccnc3cc(Cl)ccc23)nn1 | 25 µg/mL (≈ 43.8 µM) | 6.25 µg/mL (≈ 10.9 µM) | 25 | 25 | 1.16 10^-6No_unit |  |  |  |  |  |  |  |
| COc1cc(/C=N/NC(=O)c2ccncc2)ccc1OCc1cn(CCNc2ccnc3cc(Cl)ccc23)nn1 | 25 µg/mL (≈ 44.9 µM) | 12.5 µg/mL (≈ 22.4 µM) | 25 | 25 |  |  |  |  |  |  |  |  |
| COc1cc(/C=N/NC(=O)c2ccncc2)ccc1OCc1cn(-c2ccnc3cc(Cl)ccc23)nn1 | 50 µg/mL (≈ 97.3 µM) | 12.5 µg/mL (≈ 24.3 µM) | 25 | 25 |  |  |  |  |  |  |  |  |
| O=C(N/N=C/c1ccccc1-n1cc(CN2CCN(c3ccnc4cc(Cl)ccc34)CC2)nn1)c1ccncc1 | 6.25 µg/mL (≈ 11.3 µM) | 6.25 µg/mL (≈ 11.3 µM) | 25 | 25 |  | inactive | inactive | inactive | 1.8 10^-6No_unit | 7.1 10^-7No_unit |  |  |
| O=C(N/N=C/c1ccc(OCc2cn(-c3ccnc4cc(Cl)ccc34)nn2)cc1)c1ccncc1 | > 200 µg/mL | 6.25 µg/mL (≈ 12.9 µM) | 25 | 25 |  |  |  |  |  |  |  |  |
| O=C(N/N=C/c1ccc(OCc2cn(CCNc3ccnc4cc(Cl)ccc34)nn2)cc1)c1ccncc1 | 12.5 µg/mL (≈ 23.7 µM) | 6.25 µg/mL (≈ 11.9 µM) | 25 | 25 |  |  |  |  |  |  |  |  |
| NNC(=O)c1ccncc1 [ISONIAZID] | 1 µg/mL (≈ 7.29 µM) | 1 µg/mL (≈ 7.29 µM) | 20 | 20 |  |  |  |  |  |  |  |  |
| O=C(N/N=C/c1ccc(OCc2cn(CCCNc3ccnc4cc(Cl)ccc34)nn2)cc1)c1ccncc1 | 12.5 µg/mL (≈ 23.1 µM) | 6.25 µg/mL (≈ 11.6 µM) | 25 | 25 |  |  |  |  |  |  | 1.52 10^-6No_unit | 5 10^-7No_unit |
